Legend:
[1] = melting temperature; fluorescence melt of hairpins on a sequencing array, two-state fit, raised by 9.35 °C to match UV melts; conditions: sodium 0.088 M
Method in brief: (§1)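 Library hairpins on a sequenced MiSeq flow cell carried annealed Cy3 and quencher oligos, and their Cy3 fluorescence was imaged in 50 mM Na-HEPES pH 8.0 with 25 mM NaCl, in 2.5 °C steps up to 60 °C. Signals were normalised to Cy3 before quenching and to control constructs. Melting temperature and folding enthalpy were obtained from bootstrapped two-state fits, combined by inverse-variance weighting across four replicates, and the fitted temperatures were then raised by 9.35 °C to match UV melts.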

[2] = folding enthalpy; higher = less favourable; fluorescence melt of hairpins on a sequencing array, two-state fit; conditions: sodium 0.088 M
Method in brief: as §1

Sequence	Tm [1] [°C]	folding enthalpy [2] [kcal/mol]
GATCAAGTATTTGATC ((((((....))))))	50.3	-37.8
GTGCTTGGAAACAAGCAC (((((((....)))))))	68.1	-38.7
GTCACCCGAAAGGGCGAC (((.(((....))).)))	58.9	-35.7
GTCAAGCGAAAGCTAGAC (((.(((....))).)))	52.8	-25.6
GGTTGGGGAAACCTAGCC ((.(.((....)).).))	38	-19.1
GTTTATGGAAACGTAAAC (((((.(....).)))))	37.5	-30
GATCTTACCTAAGATC ((((((....))))))	45	-40.2
GCGTAGGGAAACCTGCGC (((.(((....))).)))	58.9	-37.7
GTGCACCCGAAAGGGCAC (((..(((....))))))	52.1	-23.9
GTGTTCGAAAGAATGCAC ((((((....)))..)))	33.5	-19.1
GAGCCCCGAAAGGGCCTC (((.(((....))).)))	47.3	-14.6
GGCCTGGGAAACCAAGCC (((.(((....))).)))	45.4	-30.1
GTTTAGACGAAAGTCAAC (((..(((....))))))	30.4	-9.97
GCGCTAGGAAACTAGCAC (.(((((....))))).)	44	-15.4
GTCATGCGAAAGCAGGAC (((.(((....))).)))	67.7	-32.2
GTCGTTCGAAAGAAGGAC (((.(((....))).)))	52.2	-38.1
GCGAGTCGAAAGACACGC (((.(((....))).)))	66.6	-38.4
GTCATCGAAAGATGCGAC ((((((....)))..)))	46.1	-19.8
GCGTGAATACGC ((((....))))	61.2	-31.3
GCTGACCCGAAAGGGAGC (((..(((....))))))	41.8	-14.7
GGATGTGGAAACGCATTC (.(((.(....).))).)	33.9	-22.9
GGTGTGACGAAAGTCACC (((..(((....))))))	43.6	-7.87
GATCGGGCGAAAGCCATC (((..(((....))))))	22.6	-10.2

Sequence	Tm [1] [°C]	folding enthalpy [2] [kcal/mol]
GTCTATGGAAACGTAGAC (((((.(....).)))))	43.7	-31.8
GGTAACGAAAGTTTAACC ((((((....)))..)))	33.8	-15.7
CGACCGGAAACGGCTTCG ((((((....)))..)))	28.5	-17
GCCTTCGGAAACGAAGAC (.(((((....))))).)	43.3	-18.4
GATCTCCGAGAGATC ((((((...))))))	51	-35.2
GCAAGGCGAAAGCCCAGC ((..(((....)))..))	45.9	-13.1
GCTCCCCCGAAAGGGAGC (((..(((....))))))	66.1	-29.4
GCGCGGGGAAACCCACGC (((.(((....))).)))	61.6	-35
GTCTAATCGAAAGATGAC (((..(((....))))))	31.6	-14.8
GCATTTGGAAACAAACGC ((.((((....)))).))	37.2	-30.1
GTGGAACGAAAGTTTCAC (((.(((....))).)))	53.2	-42.7
GGAAAGGGAAACTTTTCC (((((.(....).)))))	38.4	-18.8
GTCGGCGGAAACGCCAAC ((.((((....)))).))	48.2	-12.7
GGCGTTCGAAAGAAAGCC (((.(((....))).)))	56.8	-34.1
TCTGAGAAATCAGA (((((....)))))	33.4	-11.1
GACAATGGAAACATTGTC (((((((....)))))))	57	-47.7
GCTCGTCCGAAAGGAAGC (((..(((....))))))	36.6	-8.41
GGACACGAAAGTGGTTCC ((((((....)))..)))	37.3	-14.3
GAAGGAGGAAACTCCTCC (.(((((....))))).)	40.9	-12.7
GATACCGAAAGGTACATC ((((((....)))..)))	26.9	-10.4
GAGTCCGGAAACAGACTC (((((.(....).)))))	41.6	-31.1
GATCATTGGTATGATC ((((((....))))))	46.3	-31.8
GGAATAGCGAAAGCTTCC (((..(((....))))))	39.2	-20.2
